pIC50: −log10 of the molar value. Starred links: 1 amine or outer side, 2 acyl side, 3 side chain; linkers in the order of their positions; H or OH if unused. Non-standard residues stand in square brackets, D forms with d. Residues, ends and D or L forms follow the SMILES beside them. *: point of attachment. X1 = CC(C)C[C@H](C(=O)[*:2])[C@H](O)C[C@H]1CCCN1[*:1]; CO = O=C([*:1])[*:2]; NHBn = c1ccc(CN*)cc1
Each molecule was assayed against Protease (Human T-cell leukemia virus type I, UniProt Q82134, C109A/C90A/L40I) (assay: (§1) Inhibition of HTLV-1 protease L40I/C90A/C109A mutant using dodecapeptide as substrate by HPLC analysis).
Method in brief: (§2)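 Synthetic mutant HTLV-1 protease at 5.6 nM, with a dodecapeptide substrate, in 0.5 M sodium acetate pH 5.6 containing 10% glycerol, 10 mM DTT and 4 M NaCl. Loss of substrate during incubation followed by reversed-phase HPLC (C18, 10–40% CH3CN gradient over 30 min in 0.1% TFA). IC50 from a sigmoidal dose–response curve; assay run three times.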

Protease (Human T-cell leukemia virus type I, UniProt Q82134, C109A/C90A/L40I), sequence (Q82134 entry or part of it C109A/C90A/L40I): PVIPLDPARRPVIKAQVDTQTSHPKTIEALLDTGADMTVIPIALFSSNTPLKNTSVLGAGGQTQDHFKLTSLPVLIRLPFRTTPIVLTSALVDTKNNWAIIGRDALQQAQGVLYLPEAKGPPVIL

Row | Structure (SMILES) | pIC50
1 | CCCC(CCC)C(=O)N1CCC[C@@H]1C[C@@H](O)[C@H](CC(C)C)C(=O)N[C@@H](C(=O)N[C@@H](C(=O)N1CCC[C@@H]1C(=O)N1CCC[C@@H]1C(N)=O)C(C)C)[C@H](C)CC | 3.38
2 | CC[C@@H](C)[C@@H](NC(=O)[C@@H](CC(C)C)[C@H](O)C[C@H]1CCCN1C(=O)C(C)(C)C)C(=O)N[C@@H](C(=O)N1CCC[C@@H]1C(=O)N1CCC[C@@H]1C(N)=O)C(C)C | 3.00
3 | CC[C@@H](C)[C@@H](N)C(=O)N1CCC[C@@H]1C[C@@H](O)[C@H](CC(C)C)C(=O)N[C@@H](C(=O)N[C@@H](C(=O)N1CCC[C@@H]1C(=O)N1CCC[C@@H]1C(N)=O)C(C)C)[C@H](C)CC | 2.82
4 | CC[C@@H](C)[C@@H](NC(=O)[C@@H](CC(C)C)[C@H](O)C[C@H]1CCCN1C(=O)OCc1ccccc1)C(=O)N[C@@H](C(=O)N1CCC[C@@H]1C(=O)N1CCC[C@@H]1C(N)=O)C(C)C | 3.42
5 | CC[C@@H](C)[C@@H](NC(=O)[C@@H](CC(C)C)[C@H](O)C[C@H]1CCCN1C(=O)[C@H](NC(C)=O)[C@H](C)CC)C(=O)N[C@@H](C(=O)N1CCC[C@@H]1C(=O)N1CCC[C@@H]1C(N)=O)C(C)C (Ac-[dI][X1][dI][dV][dP][dP]-NH2) | 3.96
6 | CC[C@@H](C)[C@@H](NC(=O)[C@@H](CC(C)C)[C@H](O)C[C@H]1CCCN1C(=O)CCc1ccccc1)C(=O)N[C@@H](C(=O)N1CCC[C@@H]1C(=O)N1CCC[C@@H]1C(N)=O)C(C)C | 3.80
7 | CC[C@@H](C)[C@@H](NC(=O)[C@@H](CC(C)C)[C@H](O)C[C@H]1CCCN1C(=O)c1ccccc1)C(=O)N[C@@H](C(=O)N1CCC[C@@H]1C(=O)N1CCC[C@@H]1C(N)=O)C(C)C | 2.96
8 | CC[C@@H](C)[C@@H](NC(=O)[C@@H](CC(C)C)[C@H](O)C[C@H]1CCCN1C(=O)NCc1ccccc1)C(=O)N[C@@H](C(=O)N1CCC[C@@H]1C(=O)N1CCC[C@@H]1C(N)=O)C(C)C ({NHBn-CO}-[X1][dI][dV][dP][dP]-NH2) | 3.80
9 | CC[C@@H](C)[C@@H](NC(=O)[C@@H](CC(C)C)[C@H](O)C[C@H]1CCCN1C(=O)[C@H](NC(=O)[C@H](N)CCC(N)=O)[C@H](C)CC)C(=O)N[C@@H](C(=O)N1CCC[C@@H]1C(=O)N1CCC[C@@H]1C(N)=O)C(C)C | 2.70
10 | CC[C@@H](C)[C@@H](NC(=O)[C@@H](CC(C)C)[C@H](O)C[C@H]1CCCN1C(=O)CCC(C)C)C(=O)N[C@@H](C(=O)N1CCC[C@@H]1C(=O)N1CCC[C@@H]1C(N)=O)C(C)C | 3.28
11 | CC[C@@H](C)[C@@H](NC(=O)[C@@H](CC(C)C)[C@H](O)C[C@H]1CCCN1C(=O)/C=C/c1ccccc1)C(=O)N[C@@H](C(=O)N1CCC[C@@H]1C(=O)N1CCC[C@@H]1C(N)=O)C(C)C | 3.54

What follows are molecules tested against Protease (Human T-cell leukemia virus type I, UniProt Q82134, L40I/C90A/C109A) (assay: as §1).
Method in brief: as §2

Protease (Human T-cell leukemia virus type I, UniProt Q82134, L40I/C90A/C109A), sequence (Q82134 entry or part of it L40I/C90A/C109A): as the sequence (Q82134 entry or part of it C109A/C90A/L40I) above

Row | Structure (SMILES) | IC50
12 | CC[C@@H](C)[C@@H](NC(=O)[C@@H](CC(C)C)[C@H](O)C[C@H]1CCCN1)C(=O)N[C@@H](C(=O)N1CCC[C@@H]1C(=O)N1CCC[C@@H]1C(N)=O)C(C)C | Not Active
